From PubChem
Wee1 degr inh: human Wee1 degradation inhibition, primary screen | P30291 | reporter increase, % at 5 µM | HeLa Luc-Wee1K328M stability, luciferase luminescence; 100% = proteasome inhibitor MG132 effect | hit rate 1.2% among 220,000;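 active = activation above the mean of all tested compounds plus 3 SD, set per screening run, cut at about 8.8% in these data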;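 note: cells exposed to compound for 20 h before luminescence read; 0% = DMSO alone and 100% = MG132 at 30 µM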
Target sequence (P30291 whole entry K328M): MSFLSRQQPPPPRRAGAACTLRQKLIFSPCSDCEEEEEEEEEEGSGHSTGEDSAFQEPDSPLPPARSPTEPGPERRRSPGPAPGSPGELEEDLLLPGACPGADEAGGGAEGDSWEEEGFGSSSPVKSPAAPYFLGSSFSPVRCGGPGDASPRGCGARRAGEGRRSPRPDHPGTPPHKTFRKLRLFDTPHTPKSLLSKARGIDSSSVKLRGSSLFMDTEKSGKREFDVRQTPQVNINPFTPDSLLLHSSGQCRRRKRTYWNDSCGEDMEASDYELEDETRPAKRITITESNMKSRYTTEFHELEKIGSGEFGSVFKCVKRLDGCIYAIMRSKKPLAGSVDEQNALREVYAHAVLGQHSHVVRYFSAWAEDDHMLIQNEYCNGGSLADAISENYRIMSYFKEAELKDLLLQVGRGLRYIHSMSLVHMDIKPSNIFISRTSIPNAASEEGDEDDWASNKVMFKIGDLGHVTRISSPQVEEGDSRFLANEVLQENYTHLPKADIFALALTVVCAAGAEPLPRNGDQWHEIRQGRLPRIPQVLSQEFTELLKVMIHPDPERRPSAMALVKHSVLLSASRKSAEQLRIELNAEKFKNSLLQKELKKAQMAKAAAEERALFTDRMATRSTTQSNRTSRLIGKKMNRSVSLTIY
Autophagy mod: alters autophagy in cells | hit rate 0.98% among 190,000 | MEF GFP-LC3 puncta imaging; test concentration mostly 10 µM | calls only at 10 µM (by protocol);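 active = percentage of spot-positive cells more than 3 SD above its plate mean, without a fluorescence outlier flag or 80% toxicity; inconclusive = no clear call, values can overlap the other calls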;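 note: spot-positive cell cutoff set from DMSO-treated cells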
MT stabilize HCS: microtubule stabilization, imaging screen; HeLa tubulin immunostaining HCS, 24 h; share of cells brighter than vehicle mean+2SD; % tubulin-high responders, % at 10 µM; hit rate 0.83% among 200,000; AID 2205;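 active = plate Z-score above 3 for both tubulin-high and condensed-nucleus cell shares, with cell loss under 80%, at 10 µM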;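 note: anti alpha tubulin signal scored within the nucleus-defined area of each cell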
b-catenin transl: modulators of beta-catenin nuclear translocation; HeLa beta-catenin nuclear translocation, immunofluorescence imaging; hit rate 0.3% among 190,000; nuclear translocation activity, % at 5 µM;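 active = nuclear translocation activity above 50% at 5 µM, with a well cell count of 50 or more; inconclusive = wells under 50 cells across six images, flagged as toxic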;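 note: per-cell ratio of nuclear to cytoplasmic median beta-catenin stain intensity; plate controls were DMSO negative control for no effect and GSK-3 inhibitor IX positive control for full effect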
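test system = HeLa cells, endogenous beta-catenin | dosing = single 5 µM dose plus 0.02–20 µM confirmation series | times = compound treatment 24 h, 37°C, 5% CO2 | technique = beta-catenin immunofluorescence imaging with DAPI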
Insulin prom up: MIN6 insulin promoter up-regulation; MIN6 insulin promoter-GFP reporter, high-content imaging; active compounds read high; z-score at 5 µM; hit rate 0.3% among 190,000; AID 1625;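 active = z-score above 3 at 5 µM with at least 500 cells counted in the well; inconclusive = wells under 500 cells, flagged as cytotoxic or low count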
* hit, by the source's call; i = inactive; u = inconclusive; x = no result shown; + = active, no number; ! = not confirmed by another sample. The list is not random: actives were taken first. Their share in the collection is about 2.9%.

SMILES	Wee1 degr inh	Autophagy mod	MT stabilize HCS	b-catenin transl	Insulin prom up
O=C(O[C@@H]1OC2COC(=O)c3cc(O)c(O)c(O)c3-c3c(cc(O)c(O)c3O)C(=O)O[C@@H]([C@H]1O)[C@@H]2O)c1cc(O)c(O)c(O)c1	9.7*	i	1.7	1.9	0.85
Cc1noc(C)c1COc1cccc(C(=O)Nc2ccc3c(c2)OCO3)c1	1.0	i	16.9*	7.8	0.09
Cn1cc(S(=O)(=O)c2ccccc2)n(C)c1=O	1.7	i	2.2	0.3	0.54
O=C(Nc1ccccc1N1CCN(C(=O)c2ccc(Cl)cc2)CC1)c1ccc2c(c1)OCO2	0.3	i	1.9	x	x
Clc1ccccc1Cc1noc(CN2CCCCC2CCc2ccccn2)n1 (stereo not given)	2.5	i	4.9	0.7	-0.71
CCOc1cc(S(=O)(=O)NCc2ccc3c(c2)OCO3)c(C)cc1C	-1.0	i	1.5	x	-1.36
Cc1ccc(C2C(C#N)=C(N)SC(N)=C2C#N)o1	1.0	i	2.3	-0.9	-0.27
O=C(O)CCCNC(=O)CCCn1nnc2ccccc2c1=O	1.9	x	x	-0.8	0.18
CCOC(=O)c1sc2cccc(F)c2c1N	32.9*	i	0.9	x	-0.06
N=c1c2c(n(Cc3ccc(Br)cc3)c3c1CCC3)CCCC2	0.5	i	3.3	-2.4	u
O=C(Cn1cnc2c(nnn2-c2ccccc2)c1=O)NCc1ccc(F)cc1	0.2	i	2.6	1.1	0.12
CCOc1ccc2[nH]c(=O)c(CN(Cc3ccc(F)cc3)C(=O)c3ccco3)cc2c1	-1.3	i	47.2*	-3.7	0.1
O=C(CSc1nnc(-c2cccnc2)n1CCc1ccccc1)N1CCCCC1	-2.3	+	2.3	-1.5	0.55
O=C(c1ccc(C(F)(F)F)cc1)C1CCCN(C(=O)CN2CCCC2=O)C1 (stereo not given)	0.0	i	3.2	-0.8	0.9
CSc1cccc(NC(=O)C2(S(=O)(=O)c3ccc(C)cc3)CC2)c1	1.9	i	1.8	0.2	-0.51
O=C(CC12CC3CC(CC(C3)C1)C2)NCC(=O)N1CCc2ccccc2C1	3.2	i	1.8	-6.4	3.34*
O=C(/C=C/c1ccccc1)Nc1ccc2c(c1)OCCO2	5.0	i	1.7	0.5	x
Cc1ccc(-c2cn3cccc(C)c3n2)cc1	9.8*	i	1.6	-0.8	-0.01
O=C(OCCN(C1=NS(=O)(=O)c2ccccc21)c1ccccc1Cl)c1ccc(Cl)cc1	9.7*	i	2.2	-2.7	-1.15
CCOC(=O)c1ccc2c(c1)nc(COc1ccc(OC)cc1)n2CC	1.9	i	2.6	x	0.1
CCc1ccc(NC(=O)C(=O)NCCOc2ccccc2Cl)cc1	2.9	i	26.0*	3.2	x
COc1ccc(CC(=O)Nc2ccc(-c3noc(-c4cc(OC)c(OC)c(OC)c4)n3)cc2)cc1	1.9	+	3.9	-5.3	-0.36
Cc1cc(C)nc(NC(=O)CSc2ccccn2)n1	16.9*	i	2.5	-1.7	x
Cc1ccc(S(=O)(=O)c2cccc(S(=O)(=O)N3CCCC3)c2)cc1S(=O)(=O)N1CCCC1	-1.6	i	5.8	-2.2	3.05*
COc1ccc(NC(=O)c2cccn(CC=C(C)C)c2=O)cc1	0.8	i	4.2	0.0	-0.32
SMILES	Wee1 degr inh	Autophagy mod	MT stabilize HCS	b-catenin transl	Insulin prom up
O=C(Nc1cccc(Cl)c1)c1cccc(Oc2ccc([N+](=O)[O-])cc2Cl)c1	-1.8	i	7.9	7.6	0.25
CC1=CC2=NC(=O)/C(=C\c3ccc(-c4cccc(Cl)c4)o3)C(=N)N2O1	-0.8	+	20.1*	119.2*	0.26
CCCNC(=O)CN(C)CC(=O)Nc1ccccc1C#N	6.1	i	3.8	-2.7	0.77
Cc1ccc(O)c(NC(=O)C2CC(c3c(F)cccc3Cl)=NO2)c1 (stereo not given)	1.7	i	3.6	5.7	0.63
Cc1ccc(S(=O)(=O)c2cc3ccccc3oc2=Nc2ccc3c(c2)OCO3)cc1	0.4	+	3.6	-1.2	-2.3
COC1=CCC2([N+](=O)[O-])CN(CCO)CC1([N+](=O)[O-])C2 (stereo not given)	2.8	i	4.7	-0.9	3.03*
COc1cc2c(cc1OC)CN(C(=O)c1ccc(OC)c([N+](=O)[O-])c1)CC2	-4.7	x	x	-0.4	-0.44
CCN1/C(=C/c2ccc3cc(C)ccc3[n+]2CC)Sc2ccccc21	-1.9	x	68.5*	0.5	x
COc1ccc2[nH]c(=O)c(CN(CC3CCCO3)C(=O)Nc3ccccc3OC)cc2c1 (stereo not given)	1.2	i	39.9*	2.2	-1
CC(C)CN(C(=O)COC(=O)c1ccc2c(c1)NC(=O)CS2)C1CCS(=O)(=O)C1 (stereo not given)	-2.0	i	2.7	-5.4	0.47
NC(=O)CCS(=O)(=O)c1ccc(Cl)cc1	10.3*	i	1.5	-0.4	0.17
COc1ccc(N(CC(=O)Nc2cccc(SC)c2)S(C)(=O)=O)cc1	9.2*	i	6.2	-1.6	-0.34
COc1cc(-c2nc(-c3ccc(NC(=O)c4ccc5c(c4)OCO5)cc3)no2)cc(OC)c1OC	-0.3	+	5.3	0.5	-0.11
CCn1c(SCC(=O)N/N=C/C=C/c2ccco2)nc2ccccc21	0.4	i	6.7	-0.4	0.02
Cc1ccc(N2C(=O)C(F)(F)C2c2ccccc2)cc1 (stereo not given)	-0.3	i	3.8	-1.1	1.18
COc1ccc(C2c3ccsc3CCN2C(=O)NC(C)(C)C)cc1 (stereo not given)	-2.6	x	x	-0.8	0.35
Cc1ccc(C(=O)Nc2cccc(C(F)(F)F)c2)cc1NC(=O)c1csc(-c2ccncc2)n1	x	x	x	70.3*	-1.6
N#Cc1ccsc1NC(=O)CN1CCN(c2ccccn2)CC1	-0.5	i	1.1	x	-2.05
O=C1c2ccc(-c3ccc4c(c3)C(=O)N(CCO)C4=O)cc2C(=O)N1CCO	-2.2	x	x	-0.6	0.53
CCN1CCN(CCc2nc3cc(NC(=O)COc4ccc(Cl)cc4)ccc3n2C)CC1	-3.4	x	x	0.9	-0.48
CCOc1ncccc1C(=O)OCC(=O)N(CC)c1ccccc1	-1.6	+	2.3	1.2	0.11
O=C(Cc1ccc(F)cc1)N/N=C/c1ccncc1	0.0	i	4.4	-1.3	0.03
CCOc1ccc2[nH]c(=O)c(CN(CC3COCCO3)C(=O)c3ccco3)cc2c1 (stereo not given)	x	x	x	-2.7	0.25
Cc1ccc(S(=O)(=O)NC(=O)NN2CCCCCC2)cc1	2.6	+	1.8	x	x
N#C/C(=C\c1ccc(Cl)c([N+](=O)[O-])c1)c1ccccn1	-1.8	i	66.2	80.1*	0.73
SMILES	Wee1 degr inh	Autophagy mod	MT stabilize HCS	b-catenin transl	Insulin prom up
Cn1c(=O)[nH]c(=O)c2c1nc(CN1CCN(c3cccc(Cl)c3)CC1)n2Cc1ccccc1Cl	2.4	i	13.8*	-1.2	0.72
Cc1ccc(C(=O)n2c3ccccc3c3ccccc32)cc1	-0.5	i	44.0*	95.8*	x
Cc1cc(N2CCCCC2)nc(NCc2ccccc2)n1	-2.5	i	17.3*	2.2	-0.51
CC1CCN(c2c(NCc3ccc(C(=O)N4CCc5ccccc54)cc3)c(=O)c2=O)CC1	1.9	+	6.6	x	1.5
CCOC(=O)CN(C(=O)CSc1nnc(COc2ccc(OC)cc2)n1C)c1ccccc1	-3.9	i	2.6	1.4	-1.01
COc1cc(/C=N/NC(=O)CSc2nc3ccccc3n2C)cc(OC)c1OC	-0.3	i	4.7	-4.4	-0.09
